Experimental data collected from several papers.
Each line is one published result; the experiments were not run side by side.
Target: Leukocyte tyrosine kinase receptor (LTK, Homo sapiens, UniProt P29376)

| SMILES | read-out | mode | method | tested at | quantity | value |
| --- | --- | --- | --- | --- | --- | --- |
| Cn1cncc1[C@](O)(COc1ccc(C#N)cc1-c1ccc(OC(F)(F)F)cc1)c1ccc(C#N)cc1 | cell-free assay |  | competition with immobilised ligand | 1 µM | remaining binding | 91% |
| Cn1cc(-c2cccc(N3CCc4c(sc5c4CC(C)(C)C5)C3=O)c2CO)cc(Nc2ccncn2)c1=O | enzyme activity | inhibitor |  | 1 µM | inhibition | 4% |
| Nc1ncc(-c2nc(N3CCOCC3)nc(N3CCOCC3)n2)c(C(F)F)n1 | cell-free assay |  | competition with immobilised ligand | 10 µM | remaining binding | 26% |
| COc1ncccc1-c1cnn2ccc(N3CCN(C(=O)OC(C)C)CC3)nc12 | binding |  | competition with immobilised ligand | 1 µM | remaining binding | 68% |
| COc1ccc(OC)c2c(=S)c3ccccc3[nH]c12 | enzyme activity | inhibitor | radiometric | 0.5 µM | remaining activity | 84.5% |
| CC(C)(C)c1nc2c(s1)c1nc(N)ncc1c1ccc(NS(=O)(=O)c3c(F)cccc3F)c(F)c12 | enzyme activity | inhibitor | radiometric | 1 µM | remaining activity | 90% |
| Nc1nccc(-c2c(-c3ccc(F)cc3)ncn2C2CCNCC2)n1 | enzyme activity | inhibitor | radiometric | 0.5 µM | remaining activity | 97.3% |
| CC(C)(C)c1nc(-c2cccc(NS(=O)(=O)c3c(F)cccc3F)c2F)c(-c2ccnc(N)n2)s1 | enzyme activity | inhibitor | radiometric | 1 µM | remaining activity | 93% |
| Cn1cc(-c2cc(F)cc(N3CCn4c(cc5c4CCCC5)C3=O)c2CO)cc(Nc2ccc(N3CCN(C4COC4)CC3)cn2)c1=O | enzyme activity | inhibitor |  | 0.1 µM | inhibition | 11% |
| Cc1nn(C)cc1-c1nc2c(N3CCN(Cc4ccc(Cl)cc4)CC3)c(Cl)cnc2[nH]1 | binding |  | competition with immobilised ligand | 1 µM | remaining binding | 100% |
